Results published in publication PMC10150327 (NAR Cancer, 2023).

Legend:
MRC5 SV40 cells = experiment: Native IdU assay, nascent ssDNA; type: cell-based, human; settings: 2 mM HU, short treatment
BRCA2-depleted cells = settings: cited from earlier work
MRC5SV40 fibroblasts = experiment: Neutral comet assay, HU-induced DSBs; type: cell-based, human; settings: HU 24 h, inhibitor 30 min before HU
RAD52–ssDNA interaction = target: T1, RAD52–ssDNA interaction (Homo sapiens, UniProt P43351); settings: cited from earlier work
T1 sequence (P43351 1-418): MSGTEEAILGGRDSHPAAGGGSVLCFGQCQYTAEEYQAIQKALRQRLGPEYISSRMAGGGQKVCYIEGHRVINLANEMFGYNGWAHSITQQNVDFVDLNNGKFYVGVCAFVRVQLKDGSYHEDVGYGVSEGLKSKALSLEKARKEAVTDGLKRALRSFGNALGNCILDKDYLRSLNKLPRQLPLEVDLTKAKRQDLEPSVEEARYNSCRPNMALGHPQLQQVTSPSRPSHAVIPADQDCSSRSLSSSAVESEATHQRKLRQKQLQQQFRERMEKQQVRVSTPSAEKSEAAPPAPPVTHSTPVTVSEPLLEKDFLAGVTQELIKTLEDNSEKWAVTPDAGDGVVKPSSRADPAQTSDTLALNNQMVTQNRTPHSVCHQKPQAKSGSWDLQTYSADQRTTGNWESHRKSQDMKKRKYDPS

[1] = tested on: association of RAD52 with parental ssDNA; experiment: In situ proximity ligation assay; type: cell-based; settings: after HU treatment
Procedure, shortened: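 Parental DNA was labelled with 50 μM IdU for 20 h, then 2 h in fresh DMEM before treatment. Cells were Triton-permeabilised (0.5%, 10 min, 4°C), fixed in 3% formaldehyde/2% sucrose and blocked in 3% BSA. Probes: rabbit anti-RAD52 (1:150) plus mouse anti-IdU (1:10), then PLA probes, each 1 h at 37°C. Ligation and rolling-circle amplification used a TRITC oligo. Single-antibody controls were included; spots per cell given as mean ± SE.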

RPA–ssDNA interaction = RPA–ssDNA interaction (Homo sapiens, UniProt P27694); settings: cited from earlier work
RPA–ssDNA interaction, sequence (P27694 whole entry): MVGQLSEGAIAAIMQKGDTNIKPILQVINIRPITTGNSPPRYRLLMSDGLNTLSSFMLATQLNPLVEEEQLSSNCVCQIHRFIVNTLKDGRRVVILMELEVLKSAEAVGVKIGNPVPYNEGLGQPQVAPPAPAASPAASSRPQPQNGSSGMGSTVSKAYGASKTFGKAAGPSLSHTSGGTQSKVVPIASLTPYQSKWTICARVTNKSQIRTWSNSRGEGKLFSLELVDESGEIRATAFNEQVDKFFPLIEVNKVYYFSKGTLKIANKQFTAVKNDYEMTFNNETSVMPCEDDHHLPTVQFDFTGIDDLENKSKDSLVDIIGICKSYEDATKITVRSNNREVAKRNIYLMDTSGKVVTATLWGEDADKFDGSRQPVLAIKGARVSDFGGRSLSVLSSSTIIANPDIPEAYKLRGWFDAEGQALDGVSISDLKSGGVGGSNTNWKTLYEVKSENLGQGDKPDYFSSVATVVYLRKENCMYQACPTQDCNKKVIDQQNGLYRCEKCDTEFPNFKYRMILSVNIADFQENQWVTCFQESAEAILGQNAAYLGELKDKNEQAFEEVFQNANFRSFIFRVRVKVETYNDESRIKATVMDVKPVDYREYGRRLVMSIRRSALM
RPA–ssDNA interaction, sequence (P15927 whole entry partner): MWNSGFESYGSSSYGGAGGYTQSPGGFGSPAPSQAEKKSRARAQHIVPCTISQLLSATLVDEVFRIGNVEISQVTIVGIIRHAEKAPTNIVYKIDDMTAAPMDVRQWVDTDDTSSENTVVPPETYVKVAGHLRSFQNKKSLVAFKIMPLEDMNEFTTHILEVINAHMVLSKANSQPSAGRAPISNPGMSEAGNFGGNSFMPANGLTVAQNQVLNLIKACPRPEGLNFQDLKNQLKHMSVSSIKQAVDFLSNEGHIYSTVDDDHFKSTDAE
RPA–ssDNA interaction, sequence (P35244 whole entry partner): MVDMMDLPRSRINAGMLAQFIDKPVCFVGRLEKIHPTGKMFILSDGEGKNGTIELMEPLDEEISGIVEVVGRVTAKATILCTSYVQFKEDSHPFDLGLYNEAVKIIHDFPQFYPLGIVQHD

[2] = tested on: complemented cell line (HA); settings: cited from earlier work
EUFA423F = settings: cited from earlier work
mass photometry = target: the molecule itself; experiment: mass photometry

Oc1cc(O)c2c(c1)O[C@H](c1cc(O)c(O)c(O)c1)[C@H](O)C2 [EGC, epigallocatechin]
Exposure of nascent ssDNA (native anti-IdU IF) (MRC5 SV40 cells): significantly increased the level of ssDNA
Toxicity to BRCA2-depleted cells (BRCA2-depleted cells): selectively toxic
DSBs formation (tail moment) in HU-treated cells (MRC5SV40 fibroblasts): significantly reduced
Competition with ssDNA binding to RAD52 (RAD52–ssDNA interaction): competed with ssDNA binding to RAD52
Specificity for RAD52 (RAD52–ssDNA interaction): highly specific to RAD52
Association of RAD52 with parental ssDNA (PLA spots per cell) [1]: supressed

O=C(O[C@@H]1Cc2c(O)cc(O)cc2O[C@@H]1c1cc(O)c(O)c(O)c1)c1cc(O)c(O)c(O)c1 [EGCG, epigallocatechin gallate]
Effect on ssDNA binding to RPA (RPA–ssDNA interaction): also inhibited the RPA–ssDNA interaction

CO[C@@]12[C@H](COC(N)=O)C3=C(C(=O)C(C)=C(N)C3=O)N1C[C@@H]1N[C@@H]12 [mitomycin C]
Sensitivity of complemented cell line (HA) [2]: resistant

C[C@]1(c2nc3c(C(N)=O)cccc3[nH]2)CCCN1 [veliparib]
Sensitivity of EUFA423F cells (EUFA423F): sensitive
Sensitivity of complemented cell line (HA) [2]: resistant

B1: 6xHis-tagged human RAD52 (wild type) (natural protein)
chain: MSGTEEAILGGRDSHPAAGGGSVLCFGQCQYTAEEYQAIQKALRQRLGPEYISSRMAGGGQKVCYIEGHRVINLANEMFGYNGWAHSITQQNVDFVDLNNGKFYVGVCAFVRVQLKDGSYHEDVGYGVSEGLKSKALSLEKARKEAVTDGLKRALRSFGNALGNCILDKDYLRSLNKLPRQLPLEVDLTKAKRQDLEPSVEEARYNSCRPNMALGHPQLQQVTSPSRPSHAVIPADQDCSSRSLSSSAVESEATHQRKLRQKQLQQQFRERMEKQQVRVSTPSAEKSEAAPPAPPVTHSTPVTVSEPLLEKDFLAGVTQELIKTLEDNSEKWAVTPDAGDGVVKPSSRADPAQTSDTLALNNQMVTQNRTPHSVCHQKPQAKSGSWDLQTYSADQRTTGNWESHRKSQDMKKRKYDPS
stoichiometry N (mass photometry): 10
